Published values collected from several papers.
Protocols differ between the studies behind these lines.
Target: Tyrosine-protein kinase Tec (TEC, Homo sapiens, UniProt P42680)
One construct used (P42680 1-631): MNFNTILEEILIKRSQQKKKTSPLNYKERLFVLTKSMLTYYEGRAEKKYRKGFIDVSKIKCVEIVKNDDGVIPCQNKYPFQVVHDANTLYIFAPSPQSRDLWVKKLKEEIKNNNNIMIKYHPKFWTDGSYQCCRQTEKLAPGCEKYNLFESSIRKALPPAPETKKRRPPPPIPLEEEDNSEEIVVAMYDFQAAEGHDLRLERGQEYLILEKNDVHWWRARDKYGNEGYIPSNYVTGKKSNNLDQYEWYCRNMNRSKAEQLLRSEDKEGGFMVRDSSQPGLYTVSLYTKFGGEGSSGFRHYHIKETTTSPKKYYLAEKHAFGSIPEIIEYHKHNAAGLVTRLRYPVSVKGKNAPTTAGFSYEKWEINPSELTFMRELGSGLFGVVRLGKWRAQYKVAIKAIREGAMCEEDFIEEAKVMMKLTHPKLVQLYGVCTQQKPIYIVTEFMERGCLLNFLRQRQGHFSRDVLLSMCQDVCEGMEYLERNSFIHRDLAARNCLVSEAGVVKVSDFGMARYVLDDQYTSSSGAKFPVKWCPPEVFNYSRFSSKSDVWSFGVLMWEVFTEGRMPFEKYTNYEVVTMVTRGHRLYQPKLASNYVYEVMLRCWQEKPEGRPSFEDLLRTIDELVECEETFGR

O=C(c1ccc(Nc2ncc(Cl)c(-c3ccc(Cl)s3)n2)cc1)N1CCC(N2CCCC2)CC1
remaining binding (binding; competition with immobilised ligand; 1 µM): 100%

CS(=O)(=O)c1cc(C2(NC(=O)c3cncc4c3cnn4-c3ccc(F)cc3)CC2)ccn1
remaining binding (cell-free assay; competition with immobilised ligand; 1 µM): 99%

O=C(c1ccc(Nc2nccc(-c3cc4ccccc4s3)n2)cc1)N1CCC(N2CCCC2)CC1
remaining binding (binding; competition with immobilised ligand; 1 µM): 100%

Nc1ncc2c(n1)-c1c([nH]c3ccc(C#CC4CC4)cc13)CCCC2
remaining binding (binding; competition with immobilised ligand; 1 µM): 100%

CC1CCCN1c1nccc(-c2cnn3ncccc23)n1 (stereo not drawn)
remaining binding (binding; 1 µM): 100%

CN(C(=O)c1ccccc1)c1cc(N(C)c2ccc3c(c2)CCc2ccc(C(=O)NCCN4CCOCC4)cc2C3=O)ccc1F
remaining binding (cell-free assay; competition with immobilised ligand; 1 µM): 100%

CN(C)c1nccc(-c2cnn3ncccc23)n1
remaining binding (binding; 1 µM): 90%

O=C(NCCCN1CCOCC1)c1ccc(Nc2ncc(Cl)c(-c3ccc(Cl)s3)n2)cc1
remaining binding (binding; competition with immobilised ligand; 1 µM): 100%

COc1cnc(Nc2cccc(S(N)(=O)=O)c2)nc1N1CCN(c2ccccc2)C(=O)C1
remaining binding (binding; competition with immobilised ligand; 1 µM): 100%

c1cnn2ncc(-c3ccnc(N4CCC45COC5)n3)c2c1
remaining binding (binding; 1 µM): 99%

O=C(Nc1c[nH]nc1C(=O)NC1CCNCC1)c1cc(F)cc(F)c1
remaining binding (binding; competition with immobilised ligand; 1 µM): 100%

N[C@@H]1CCN(c2nccc(-c3cnn4ncccc34)n2)C1
remaining binding (binding; 1 µM): 95%

O=C(O)[C@H]1[C@H](Cn2nnc3ccccc3c2=O)CC[C@@H]1C(=O)c1ccc(OCCC2CCOCC2)cc1
remaining binding (binding; competition with immobilised ligand; 1 µM): 100%

COc1ccnn2ncc(-c3ccnc(N(C)C)n3)c12
remaining binding (binding; 1 µM): 93%

CSc1cccnc1N1CCN(Cc2nc3ccccc3[nH]2)CC1
remaining binding (binding; competition with immobilised ligand; 1 µM): 90%

C=CC(=O)N1CCC(C(=O)NCC(=O)N2CCN(c3nc(-c4cnc(N)nc4C(F)F)nc(N4CCOCC4)n3)CC2)CC1
remaining binding (binding; competition with immobilised ligand; 1 µM): 99%

C[C@@H](c1ccc(-n2cnc3c(N)ncnc32)cc1)N1CCc2nn(C)c(Cc3ccccc3)c2C1=O
remaining binding (binding; competition with immobilised ligand; 0.1 µM): 63%

O=c1nc(-c2ccccn2)sc2ccccc12
remaining binding (binding; competition with immobilised ligand; 1 µM): 82%

COc1cnc(Nc2cccc(S(N)(=O)=O)c2)nc1N1CCN(c2ccccc2)CC1
remaining binding (binding; competition with immobilised ligand; 1 µM): 85%

C[C@@H]1CCN(c2nccc(-c3cnn4ncccc34)n2)C1
remaining binding (binding; 1 µM): 90%

CCS(=O)(=O)c1cc2cc(C[C@@](O)(CC(C)(C)c3ccc(F)cc3C(N)=O)C(F)(F)F)[nH]c2cn1
remaining binding (cell-free assay; competition with immobilised ligand; 1 µM): 100%
